Assay results taken from article PMC4353613 (Structure (London, England : 1993), 2014).

Columns and labels:
[1] = tested on: rat stomach fundus; test: Gastric contraction assay; conditions: for biological activity in fundus strip contraction: concentrations up to 10μM
[2] = target: T1, human C3aR1 (Homo sapiens, UniProt Q16581); test: β-arrestin recruitment assay in HTLA cells transfected with the C3aR1 receptor; format: cell-based; conditions: for EC50 times lower than that of C3a: human C3aR1, relative to C3a
T1 sequence (Q16581 1-482): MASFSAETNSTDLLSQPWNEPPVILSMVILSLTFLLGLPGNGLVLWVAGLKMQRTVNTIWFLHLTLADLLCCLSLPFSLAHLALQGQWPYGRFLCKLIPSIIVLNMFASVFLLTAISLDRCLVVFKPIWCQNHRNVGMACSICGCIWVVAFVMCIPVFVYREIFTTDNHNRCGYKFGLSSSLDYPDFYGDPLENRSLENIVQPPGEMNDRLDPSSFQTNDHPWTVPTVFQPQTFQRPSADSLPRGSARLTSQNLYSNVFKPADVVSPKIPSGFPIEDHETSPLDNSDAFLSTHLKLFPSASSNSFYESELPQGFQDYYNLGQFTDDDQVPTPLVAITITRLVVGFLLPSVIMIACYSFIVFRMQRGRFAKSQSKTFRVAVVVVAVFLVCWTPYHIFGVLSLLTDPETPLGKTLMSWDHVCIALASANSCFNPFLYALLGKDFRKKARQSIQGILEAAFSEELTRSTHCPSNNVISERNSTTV

[3] = tested on: C3aR1 receptor; test: Photoaffinity cross-linking of modified TLQP-21 peptide; format: binding, mouse; conditions: membranes from 3T3 cells, UV 365 nm 30 min; Figure 1B
[4] = tested on: AMPK phosphorylation; test: AMPK phosphorylation, western blotting in 3T3L1 adipocytes; format: cell-based, mouse; conditions: anti-Phospho-AMPK(Thr172) western blot
How it was run: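 3T3-L1 cells from ATCC, differentiated to adipocytes with fetal bovine serum, dexamethasone, methylisobutylxanthine and insulin. Extracts (about 5×10^5 cells) taken up in SDS reducing sample buffer and run on NuPAGE. Primary antibody overnight at 4°C; tubulin as loading probe; peroxidase-coupled donkey secondaries. Semi-quantitative densitometry; ANOVA with Tukey post hoc tests.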

[5] = tested on: 3T3L1 adipocytes; test: Lipolysis assay in 3T3L1 adipocytes; format: cell-based, mouse; conditions: with isoproterenol, 3 hours incubation at 37°C
How it was run: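 Adipocytes at day 8 of differentiation in 6-well plates. Starved 3 h in KRH with 1% BSA, then exposed to test compound with or without agonists/antagonists in KRH with 4% BSA. Media collected and heated at 60°C for 20 min to stop enzyme activity. Cells kept for protein content, or trypsinised for diameter and viability. At least three independent replicates.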

## HFHHALPPAR [HFHH-10]
[1]; 3μM, compared to mouse TLQP-21
  biological activity (response) in fundus strip contraction: ~ 3%
[1]; 6μM
  biological activity (response) in fundus strip contraction: 62%
[1]; 10μM
  biological activity (response) in fundus strip contraction: 75%

## CC(C)C[C@H](NC(=O)[C@@H](N)[C@@H](C)O)C(=O)N[C@@H](CCC(N)=O)C(=O)N1CCC[C@H]1C(=O)N1CCC[C@H]1C(=O)N[C@@H](C)C(=O)N[C@@H](CO)C(=O)N[C@@H](CO)C(=O)N[C@@H](CCCNC(=N)N)C(=O)N[C@@H](CCCNC(=N)N)C(=O)N[C@@H](CCCNC(=N)N)C(=O)N[C@@H](Cc1c[nH]cn1)C(=O)N[C@@H](Cc1ccccc1)C(=O)N[C@@H](Cc1c[nH]cn1)C(=O)N[C@@H](Cc1c[nH]cn1)C(=O)N[C@@H](C)C(=O)N[C@@H](CC(C)C)C(=O)N1CCC[C@H]1C(=O)N1CCC[C@H]1C(=O)N[C@@H](C)C(=O)N[C@@H](CCCNC(=N)N)C(=O)O [TLQP-21]
[2]
  EC50 times lower than that of C3a: approximately 3 times

## TLQPPASSRRRHFHHALAPAR [P18A]
[1]; 3μM, compared to mouse TLQP-21
  biological activity (response) in fundus strip contraction: ~ 65%

## N=C(N)NCCC[C@H](NC(=O)COCC(c1ccccc1)c1ccccc1)C(=O)O [SB290157]
[3]
  cross-linking efficiency of modified TLQP-21 peptide in presence of antagonist: substantial reduction

## TLQPPASSRRRHFHHALPPAA [R21A]
[1]
  biological activity in fundus strip contraction: complete loss of activity
[1]; fundus strips, mutant given before TLQP-21
  block of the activity of a subsequent infusion of TLQP-21 (C3aR1 antagonism): does not block
[4]
  potentiation of AMPK phosphorylation: does not potentiate
[5]
  potentiation of isoproterenol-induced lipolysis: does not potentiate

## C3a: human C3a peptide, first ligand identified for the C3aR1 [reference compound]
[2]; HTLA cells transfected with human C3aR1, Figure 1C
  EC50: 3 µM

## CC(C)C[C@H](NC(=O)[C@H](C)NC(=O)[C@H](CO)NC(=O)[C@@H]1CCCN1C(=O)[C@@H]1CCCN1C(=O)[C@H](CCC(N)=O)NC(=O)[C@H](CC(C)C)NC(=O)[C@@H](N)[C@@H](C)O)C(=O)N[C@@H](CCCNC(=N)N)C(=O)N[C@@H](CCCNC(=N)N)C(=O)N[C@@H](CCCNC(=N)N)C(=O)N[C@@H](Cc1c[nH]cn1)C(=O)N[C@@H](Cc1ccc(O)cc1)C(=O)N[C@@H](Cc1c[nH]cn1)C(=O)N[C@@H](Cc1c[nH]cn1)C(=O)N[C@@H](C)C(=O)N[C@@H](CC(C)C)C(=O)N1CCC[C@H]1C(=O)N1CCC[C@H]1C(=O)N[C@@H](CO)C(=O)N[C@@H](CCCNC(=N)N)C(=O)O [human TLQP-21]
[2]
  EC50 times lower than that of C3a: approximately 22 times

## TLQPPASSRRRHFHHALPAAR [P19A]
[1]; 3μM, compared to mouse TLQP-21
  biological activity (response) in fundus strip contraction: 19%
[1]; 6μM
  biological activity (response) in fundus strip contraction: 35%

## TLQPPASSRRR [TLQP-11]
[1]
  biological activity in fundus strip contraction: zero response
